Legend:
[1] = Cell cycle arrest in human SMMC-7221 cells assessed as accumulation at G0/G1 phase at 4 uM after 24 hrs by propidium iodide/RNase A staining based FACSCalibur flow cytometry analysis (reference value: 72.17 +/- 1.0 %); assay type: functional
[2] = Cell cycle arrest in human SMMC-7221 cells assessed as accumulation at G0/G1 phase at 1 uM after 24 hrs by propidium iodide/RNase A staining based FACSCalibur flow cytometry analysis (reference value: 72.17 +/- 1.0 %); assay type: functional
[3] = Cell cycle arrest in human SMMC-7221 cells assessed as accumulation at S phase at 2 uM after 24 hrs by propidium iodide/RNase A staining based FACSCalibur flow cytometry analysis (reference value: 14.733 +/- 1.29 %); assay type: functional
[4] = Cell cycle arrest in human SMMC-7221 cells assessed as accumulation at G2/M phase at 1 uM after 24 hrs by propidium iodide/RNase A staining based FACSCalibur flow cytometry analysis (reference value: 8.21 +/- 0.38 %); assay type: functional
[5] = Induction of apoptosis in human SMMC-7221 cells assessed as necrotic cells at 0.5 uM after 48 hrs by AnnexinV-FITC/propidium iodide staining based FACSCalibur flow cytometry analysis (reference value: 2.34 %); assay type: functional
[6] = Induction of apoptosis in human SMMC-7221 cells assessed as early apoptotic cells at 0.5 uM after 48 hrs by AnnexinV-FITC/propidium iodide staining based FACSCalibur flow cytometry analysis (reference value: 0.106 %); assay type: functional
[7] = Cell cycle arrest in human SMMC-7221 cells assessed as accumulation at S phase at 1 uM after 24 hrs by propidium iodide/RNase A staining based FACSCalibur flow cytometry analysis (reference value: 14.733 +/- 1.29 %); assay type: functional
[8] = Induction of apoptosis in human SMMC-7221 cells assessed as late apoptotic cells at 0.5 uM after 48 hrs by AnnexinV-FITC/propidium iodide staining based FACSCalibur flow cytometry analysis (reference value: 7.7 %); assay type: functional
[9] = Cell cycle arrest in human SMMC-7221 cells assessed as accumulation at sub-G1 phase at 2 uM after 24 hrs by propidium iodide/RNase A staining based FACSCalibur flow cytometry analysis (reference value: 4.03 +/- 0.47 %); assay type: functional
L02 = experiment: Cytotoxicity against human LO2 cells assessed as reduction in cell viability after 48 hrs by MTS assay; assay type: cell-based; conditions: L02, 48 h
Method in brief: (§1)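 Cells (5 × 10^3 per well) were plated 12 h before treatment, then exposed continuously to compound for 48 h. MTS was added, with 1–4 h incubation at 37 °C and OD read at 490 nm. IC50 is the concentration cutting OD by 50% versus untreated cells, taken from dose–response curves. Values are the mean of three independent determinations.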

[10] = Cell cycle arrest in human SMMC-7221 cells assessed as accumulation at G2/M phase at 2 uM after 24 hrs by propidium iodide/RNase A staining based FACSCalibur flow cytometry analysis (reference value: 8.21 +/- 0.38 %); assay type: functional
[11] = Induction of apoptosis in human SMMC-7221 cells assessed as late apoptotic cells at 8 uM after 48 hrs by AnnexinV-FITC/propidium iodide staining based FACSCalibur flow cytometry analysis (reference value: 7.7 %); assay type: functional
[12] = Induction of apoptosis in human SMMC-7221 cells assessed as late apoptotic cells at 4 uM after 48 hrs by AnnexinV-FITC/propidium iodide staining based FACSCalibur flow cytometry analysis (reference value: 7.7 %); assay type: functional
[13] = Induction of apoptosis in human SMMC-7221 cells assessed as necrotic cells at 2 uM after 48 hrs by AnnexinV-FITC/propidium iodide staining based FACSCalibur flow cytometry analysis (reference value: 2.34 %); assay type: functional
[14] = Cell cycle arrest in human SMMC-7221 cells assessed as accumulation at G0/G1 phase at 2 uM after 24 hrs by propidium iodide/RNase A staining based FACSCalibur flow cytometry analysis (reference value: 72.17 +/- 1.0 %); assay type: functional
[15] = Cytotoxicity against human SMMC-7221 cells assessed as reduction in cell viability after 48 hrs by MTS assay; assay type: functional, cell-based; conditions: SMMC-7221, 48 h; method in brief: as §1
A549 = experiment: Cytotoxicity against human A549 cells assessed as reduction in cell viability after 48 hrs by MTS assay; assay type: functional, cell-based; conditions: A549, 48 h; method in brief: as §1
[16] = Cell cycle arrest in human SMMC-7221 cells assessed as accumulation at G2/M phase at 4 uM after 24 hrs by propidium iodide/RNase A staining based FACSCalibur flow cytometry analysis (reference value: 8.21 +/- 0.38 %); assay type: functional
MCF7 = experiment: Cytotoxicity against human MCF7 cells assessed as reduction in cell viability after 48 hrs by MTS assay; assay type: functional, cell-based; conditions: MCF7, 48 h; method in brief: as §1
[17] = Induction of apoptosis in human SMMC-7221 cells assessed as late apoptotic cells at 1 uM after 48 hrs by AnnexinV-FITC/propidium iodide staining based FACSCalibur flow cytometry analysis (reference value: 7.7 %); assay type: functional
[18] = Induction of apoptosis in human SMMC-7221 cells assessed as necrotic cells at 8 uM after 48 hrs by AnnexinV-FITC/propidium iodide staining based FACSCalibur flow cytometry analysis (reference value: 2.34 %); assay type: functional
[19] = Induction of apoptosis in human SMMC-7221 cells assessed as viable cells at 4 uM after 48 hrs by AnnexinV-FITC/propidium iodide staining based FACSCalibur flow cytometry analysis (reference value: 89.8 %); assay type: functional; conditions: SMMC-7221, 48 h, read-out: Activity
[20] = Induction of apoptosis in human SMMC-7221 cells assessed as viable cells at 0.5 uM after 48 hrs by AnnexinV-FITC/propidium iodide staining based FACSCalibur flow cytometry analysis (reference value: 89.8 %); assay type: functional; conditions: SMMC-7221, 48 h, read-out: Activity
BEAS-2B = experiment: Cytotoxicity against human BEAS2B cells assessed as reduction in cell viability after 48 hrs by MTS assay; assay type: cell-based; method in brief: as §1
[21] = Cell cycle arrest in human SMMC-7221 cells assessed as accumulation at sub-G1 phase at 4 uM after 24 hrs by propidium iodide/RNase A staining based FACSCalibur flow cytometry analysis (reference value: 4.03 +/- 0.47 %); assay type: functional
[22] = Induction of apoptosis in human SMMC-7221 cells assessed as early apoptotic cells at 2 uM after 48 hrs by AnnexinV-FITC/propidium iodide staining based FACSCalibur flow cytometry analysis (reference value: 0.106 %); assay type: functional
SW480 = experiment: Cytotoxicity against human SW480 cells assessed as reduction in cell viability after 48 hrs by MTS assay; assay type: functional, cell-based; conditions: SW480, 48 h; method in brief: as §1
[23] = Induction of apoptosis in human SMMC-7221 cells assessed as early apoptotic cells at 1 uM after 48 hrs by AnnexinV-FITC/propidium iodide staining based FACSCalibur flow cytometry analysis (reference value: 0.106 %); assay type: functional
[24] = Cell cycle arrest in human SMMC-7221 cells assessed as accumulation at S phase at 4 uM after 24 hrs by propidium iodide/RNase A staining based FACSCalibur flow cytometry analysis (reference value: 14.733 +/- 1.29 %); assay type: functional

COc1cccc2c1N(CCCn1c[n+](Cc3ccc(C)cc3)c3cc(C)c(C)cc31)C[C@@H]1Cc3ccc(Br)cc3[C@H]21.[Br-]
Activity [1]: 62.54%
Activity [2]: 80.32%
Activity [3]: 9.27%
Activity [4]: 7.64%
Activity [5]: 6.79%
Activity [6]: 0.314%
Activity [7]: 10.18%
Activity [8]: 8.66%
Activity [9]: 1.21%
IC50 (L02): 2.1 µM
Activity [10]: 9.16%
Activity [11]: 81.4%
Activity [12]: 76.8%
Activity [13]: 6.13%
Activity [14]: 80.22%
IC50 [15]: 0.52 µM
IC50 (A549): 1.3 µM
Activity [16]: 5.98%
IC50 (MCF7): 0.68 µM
Activity [17]: 14.6%
Activity [18]: 13.3%
viability at 4 µM [19]: 15.2%
viability at 0.5 µM [20]: 84.2%
IC50 (BEAS-2B): 2.09 µM
Activity [21]: 18.65%
Activity [22]: 0.216%
IC50 (SW480): 0.75 µM
Activity [23]: 0.529%
Activity [24]: 12.76%

From ChEMBL document CHEMBL4373640, “Synthesis and antitumor activity of aza-brazilan derivatives containing imidazolium salt pharmacophores” (Medchemcomm, 2019)
